The nature of assay [1]: Her2 expression decrease, cell viability multiplex – SKBR3 breast tumor cells, AlphaScreen, ATP viability, primary screen (AID 461;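 active = Her2 level under about 52% in both replicate screens, with viability over 70% of control, limit read from the data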;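 as to Her2 level: lower value means less Her2 protein in the cells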;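 as to viability: percent of carrier control wells set as 100% viability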). Particulars: SKBR3 Her2 protein level, 18-24 h, measured here: SKBR3 viability, ATP luminescence, at 10 µM.
For assay [2], the target named is Receptor tyrosine-protein kinase erbB-2 (Homo sapiens) (UniProt P04626). Described as above. Particulars: 18-24 h, at 10 µM, stronger effect = lower value.
Receptor tyrosine-protein kinase erbB-2 (Homo sapiens), sequence (P04626 whole entry, looked up): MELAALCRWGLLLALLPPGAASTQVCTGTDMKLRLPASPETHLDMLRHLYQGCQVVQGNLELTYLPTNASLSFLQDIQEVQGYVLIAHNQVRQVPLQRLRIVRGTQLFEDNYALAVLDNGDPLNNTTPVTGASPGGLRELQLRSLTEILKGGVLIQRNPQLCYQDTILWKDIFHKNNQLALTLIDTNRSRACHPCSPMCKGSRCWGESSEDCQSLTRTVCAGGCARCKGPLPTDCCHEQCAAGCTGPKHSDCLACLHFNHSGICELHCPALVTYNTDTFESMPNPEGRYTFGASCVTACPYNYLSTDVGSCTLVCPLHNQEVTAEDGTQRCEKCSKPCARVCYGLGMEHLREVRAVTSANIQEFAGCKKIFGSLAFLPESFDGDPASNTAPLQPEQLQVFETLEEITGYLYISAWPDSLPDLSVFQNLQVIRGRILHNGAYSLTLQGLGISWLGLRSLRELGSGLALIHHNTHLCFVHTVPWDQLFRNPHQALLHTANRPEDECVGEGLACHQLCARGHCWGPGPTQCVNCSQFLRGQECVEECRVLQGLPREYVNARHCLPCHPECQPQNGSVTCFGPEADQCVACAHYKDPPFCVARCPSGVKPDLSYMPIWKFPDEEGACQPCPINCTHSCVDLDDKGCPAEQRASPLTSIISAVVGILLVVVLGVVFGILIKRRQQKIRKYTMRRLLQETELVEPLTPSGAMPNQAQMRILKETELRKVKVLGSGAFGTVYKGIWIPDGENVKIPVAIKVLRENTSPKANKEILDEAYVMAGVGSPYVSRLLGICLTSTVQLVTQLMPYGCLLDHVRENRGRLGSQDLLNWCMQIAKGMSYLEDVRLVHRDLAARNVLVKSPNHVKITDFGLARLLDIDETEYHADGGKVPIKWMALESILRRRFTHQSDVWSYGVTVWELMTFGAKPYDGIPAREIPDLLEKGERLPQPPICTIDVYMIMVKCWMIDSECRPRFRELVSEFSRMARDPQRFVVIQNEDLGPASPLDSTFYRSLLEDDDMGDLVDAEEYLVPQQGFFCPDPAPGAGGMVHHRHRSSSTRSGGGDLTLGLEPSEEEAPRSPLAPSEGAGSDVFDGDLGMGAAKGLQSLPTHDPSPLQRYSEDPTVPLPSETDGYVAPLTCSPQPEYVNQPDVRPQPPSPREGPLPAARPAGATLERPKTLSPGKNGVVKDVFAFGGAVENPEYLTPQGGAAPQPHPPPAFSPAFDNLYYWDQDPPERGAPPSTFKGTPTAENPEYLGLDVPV
A short description of assay [3]: reduced viability of SK-BR-3 breast cancer cells – cell-based, 24 h, human, pilot screen (AID 572;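 active = viability at or below 10% of carrier control in both of two separate runs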;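 also: compound exposure lasted between 18 and 24 h rather than exactly 24 h; 100% = carrier-treated control wells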). Particulars: SK-BR-3 viability, CellTiter-Glo luminescence, at 10 µM, stronger effect = lower value. For orientation: ATP-based viability assays read luminescence as a measure of living cells.
Assay [4] is described as follows: HUVEC growth inhibition – cell-based, human, primary screen (AID 575;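 active = viability at or below 30% in both replicate assays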;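 also: 100% = median of untreated cell wells with 0.1% DMSO on each plate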). Conditions: HUVEC proliferation, CellTiter-Glo luminescence, 72 h; at 10 µM; stronger effect = lower value. Summed up: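 Material: primary human umbilical vein endothelial cells / Schedule: 72 h exposure, 37 °C, 5% CO2, 30 min RT equilibration / Signal: ATP-based CellTiter-Glo luminescent read / Read-out basis: percent of median DMSO-control luminescence / Control set: 32 DMSO-only cell-control wells (high), 32 MePR drug-control wells (low) per plate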

Assay [5] can be described thus: H69AR cell proliferation blockers – human, duplicate replicates, primary screen (AID 580;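 active = viability at or under a set limit in both replicates, limit being median viability minus 3 SD, cut at about 48% in these data, passing the limit was not always enough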;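 also: 100% = mean luminescence of untreated wells and 0% = no signal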). Conditions: H69AR lung tumor cells viability, ATP luminescence, 72 h; at 10 µM; stronger effect = lower value.
Assay [6] is described as follows: MRP1 drug-resistance reversers in H69AR cells – cell-based, doxorubicin co-treatment, pilot screen (AID 601;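 active = viability loss from added drug above about 55%, and viability with drug at most 40%, in both replicates, limit read from the data, passing the limit was not always enough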). Particulars: CellTiter-Glo, 72 h, at 10 µM; for differential viability (reversal): stronger effect = higher value.
A short description of assay [7]: yeast transport mutant growth inhibition pilot in 384-well plates, post-Golgi transport modulator project (AID 636; in the data active = inhibition above about 31%). Particulars: absorbance 615 nm, about 18 h, stronger effect = higher value.
Assay [8] can be described thus: growth suppression of yeast trafficking mutant, preliminary HTS, modulators of trafficking downstream of Golgi apparatus project, 1536-format plate, OD 615 nm (AID 637). Conditions: yeast transport mutant growth, absorbance 615 nm, 18 h; stronger effect = higher value.
The mark [9] stands for this setting: H69AR cells + 2 uM doxorubicin, measured here: viability with 2 uM doxorubicin, stronger effect = lower value.
Where [10] appears, read: H69AR cells, compound alone cytotoxicity.

Calls of active or inactive are those of the source. Rule as the data show it, unless noted: active = inhibition above about 30%; inactive = the rest.

Here are results for 16 compounds from PubChem BioAssay.

In general, viability refers to a read-out of living cells in per cent, often relative to untreated cells. For orientation: inhibition means the relative decrease from the control value, in per cent.

`COCCn1c(SCC(=O)Nc2cccc(OC)c2)nnc1-c1ccccc1`: the viability in assay [1] is 101%; in assay [3], 101% (inactive); in assay [4], 90.1% (inactive); in assay [5] it was 103% (inactive); in assay [6] (setting [9]) it was 96.6%; in assay [6] (setting [10]) it was 103%. Besides, the Her2 level in assay [2] was 99.5% (inactive). The differential viability (reversal) in assay [6] (H69AR cells + 2 uM doxorubicin) is 6.8% (inactive). Besides, the inhibition is -3.51% (inactive) in assay [7] and 4.43% (inactive) in assay [8].
As to `NS(=O)(=O)c1ccc(NCc2c(F)cccc2Cl)cc1`, the viability was 100% in assay [1]; 100% (inactive) in assay [3]; 102% (inactive) in assay [4]; 82.9% (inactive) in assay [5]; 76.5% in assay [6] (setting [9]); 82.9% in assay [6] (setting [10]). In assay [2], the Her2 level was 95.5% (inactive). Moreover, in assay [6] (H69AR cells + 2 uM doxorubicin), the differential viability (reversal) was 6.38% (inactive). The values for the inhibition in assay [7] and in assay [8] were -3.82% (inactive) and 7.54% (inactive), respectively.
Take `ON1C2CCCCC2N(O)C1c1c(F)c(F)c(F)c(F)c1F` (stereo not given): the viability in assay [1] was 89.5%; in assay [3], 89.5% (inactive); in assay [4] it was 85.9% (inactive); in assay [5], 92.8% (inactive); in assay [6] (setting [9]) it was 82.5%; in assay [6] (setting [10]), 92.8%. Also, in assay [2], the Her2 level is 79% (inactive). In assay [6] (H69AR cells + 2 uM doxorubicin), the differential viability (reversal) was 10.3% (inactive). Moreover, the inhibition was -5.2% (inactive) in assay [7] and -0.97% (inactive) in assay [8].
In the case of `O=C(c1cc(S(=O)(=O)N2CCOCC2)ccc1F)N1CCCc2ccccc21`, the viability in assay [1] was 99%; in assay [3] it was 99% (inactive); in assay [4] it was 102% (inactive); in assay [5], 90.9% (inactive); in assay [6] (setting [9]) it was 94.3%; in assay [6] (setting [10]), 90.9%. Besides, the Her2 level in assay [2] was 87% (inactive). Besides, the differential viability (reversal) in assay [6] (H69AR cells + 2 uM doxorubicin) is -3.44% (inactive). Also, the inhibition in assay [7] was 0.64% (inactive); in assay [8], -2.83% (inactive).
For `O=c1c2cc(Cl)ccc2[nH]c(=S)n1Cc1ccco1`, the viability in assay [1] was 84.5%; in assay [3], 84.5% (inactive); in assay [4], 93.6% (inactive); in assay [5] it was 86.7% (inactive); in assay [6] (setting [9]) it was 88%; in assay [6] (setting [10]) it was 86.7%. Moreover, the Her2 level in assay [2] is 81% (inactive). Besides, the differential viability (reversal) in assay [6] (H69AR cells + 2 uM doxorubicin) is -1.27% (inactive). Also, the inhibition in assay [7] is -8.13% (inactive); in assay [8] it was 10.2% (inactive).
Take `Cn1nc(C(=O)NC2CCCCCC2)ccc1=O`: the viability in assay [1] was 126%; in assay [3], 126% (inactive); in assay [4], 101% (inactive); in assay [5] it was 111% (inactive); in assay [6] (setting [9]), 92%; in assay [6] (setting [10]), 111%. Also, the Her2 level in assay [2] is 104% (inactive). In addition, the differential viability (reversal) in assay [6] (H69AR cells + 2 uM doxorubicin) was 19.2% (inactive). The figures for the inhibition in assay [7] and in assay [8] were -2.6% (inactive) and -0.79% (inactive), respectively.
Consider `N#Cc1c2n(c(=S)n(-c3ccccn3)c1=O)CCCCC2`, for which the viability in assay [1] was 81.5%; in assay [3] it was 81.5% (inactive); in assay [4], 97.8% (inactive); in assay [5], 86% (inactive); in assay [6] (setting [9]) it was 91.1%; in assay [6] (setting [10]) it was 86%. For the same compound, in assay [2], the Her2 level is 91.5% (inactive). The differential viability (reversal) in assay [6] (H69AR cells + 2 uM doxorubicin) was -5.17% (inactive). Further, the inhibition in assay [7] was 2.99% (inactive); in assay [8] it was -10.7% (inactive).
For the compound `CCN(CC)S(=O)(=O)c1ccc2c(c1)nc(SCC(=O)NC1CC1)n2-c1ccccc1OC`, the viability was 92.5% in assay [1]; 92.5% (inactive) in assay [3]; 67.8% (inactive) in assay [4]; 91.3% (inactive) in assay [5]; 77.1% in assay [6] (setting [9]); 91.3% in assay [6] (setting [10]). Besides, the Her2 level in assay [2] is 86.5% (inactive). The differential viability (reversal) in assay [6] (H69AR cells + 2 uM doxorubicin) was 14.2% (inactive). For the same compound, the inhibition was -5.81% (inactive) in assay [7] and 3.65% (inactive) in assay [8].
`CS(=O)(=O)N1CCCC(C(=O)NCCCN2CCC(Cc3ccccc3)CC2)C1` (stereo not given): the viability in assay [1] is 108%; in assay [3] it was 108% (inactive); in assay [4], 101% (inactive); in assay [5], 103% (inactive); in assay [6] (setting [9]) it was 103%; in assay [6] (setting [10]), 103%. The Her2 level in assay [2] is 115% (inactive). For the same compound, the differential viability (reversal) in assay [6] (H69AR cells + 2 uM doxorubicin) was 0.23% (inactive). The inhibition was 2.6% (inactive) in assay [7] and -5.56% (inactive) in assay [8].
Take `O=c1cc(COn2nnc3ccc(C(F)(F)F)cc32)nc2sccn12`: the viability in assay [1] is 89.5%; in assay [3] it was 89.5% (inactive); in assay [4], 104% (inactive); in assay [5], 85.7% (inactive); in assay [6] (setting [9]), 105%; in assay [6] (setting [10]), 85.7%. Moreover, the Her2 level in assay [2] was 91.5% (inactive). Further, the differential viability (reversal) in assay [6] (H69AR cells + 2 uM doxorubicin) is -19.7% (inactive). The inhibition is -1.71% (inactive) in assay [7] and 0.63% (inactive) in assay [8].
Regarding `CCn1c(=O)c(C(=O)Nc2cccnc2)c(O)c2ccccc21`, the viability in assay [1] is 103%; in assay [3], 103% (inactive); in assay [4], 113% (inactive); in assay [5], 67.7% (inactive); in assay [6] (setting [9]), 91.9%; in assay [6] (setting [10]) it was 67.7%. The Her2 level in assay [2] is 84.5% (inactive). The differential viability (reversal) in assay [6] (H69AR cells + 2 uM doxorubicin) is -24.2% (inactive). Also, the inhibition in assay [7] is -0.93% (inactive); in assay [8], 100% (active).
For `CC(C)CNS(=O)(=O)c1ccc(CCC(=O)N2CCOCC2)cc1`, the viability is 87.5% in assay [1]; 87.5% (inactive) in assay [3]; 95% (inactive) in assay [4]; 91.3% (inactive) in assay [5]; 94.6% in assay [6] (setting [9]); 91.3% in assay [6] (setting [10]). Also, the Her2 level in assay [2] was 94% (inactive). Also, in assay [6] (H69AR cells + 2 uM doxorubicin), the differential viability (reversal) is -3.29% (inactive). In addition, the inhibition in assay [7] was -4.73% (inactive); in assay [8], -4.59% (inactive).
Turning to `CC12CCC(C(=O)N3CCCCC3)(CC1=O)C2(C)C` (stereo not given), the viability in assay [1] was 97.5%; in assay [3], 97.5% (inactive); in assay [4], 96.3% (inactive); in assay [5], 97.8% (inactive); in assay [6] (setting [9]), 97.2%; in assay [6] (setting [10]), 97.8%. For the same compound, the Her2 level in assay [2] was 102% (inactive). Also, the differential viability (reversal) in assay [6] (H69AR cells + 2 uM doxorubicin) was 0.59% (inactive). For the same compound, the inhibition is -3.08% (inactive) in assay [7] and -0.83% (inactive) in assay [8].
With `O=C1CCc2cc(S(=O)(=O)N3CCC(C(=O)NCc4ccccn4)CC3)ccc2N1`, the viability in assay [1] was 81%; in assay [3], 81% (inactive); in assay [4], 98% (inactive); in assay [5] it was 96.7% (inactive); in assay [6] (setting [9]) it was 95.3%; in assay [6] (setting [10]), 96.7%. The Her2 level in assay [2] is 89% (inactive). Besides, the differential viability (reversal) in assay [6] (H69AR cells + 2 uM doxorubicin) is 1.42% (inactive). Moreover, the inhibition in assay [7] was -0.4% (inactive); in assay [8], 14.4% (inactive).
In the case of `CC1(C)Cc2noc(N)c2C(C)(C)N1O`, the viability was 121% in assay [1]; 121% (inactive) in assay [3]; 89.5% (inactive) in assay [4]; 95.6% (inactive) in assay [5]; 80.8% in assay [6] (setting [9]); 95.6% in assay [6] (setting [10]). In addition, in assay [2], the Her2 level was 91% (inactive). Also, the differential viability (reversal) in assay [6] (H69AR cells + 2 uM doxorubicin) was 14.8% (inactive). In addition, the values for the inhibition in assay [7] and in assay [8] were -4.61% (inactive) and 2.7% (inactive), respectively.
Regarding `C=CCc1cc(C(=O)N2CCCCC2)ccc1O`, the viability in assay [1] is 104%; in assay [3], 104% (inactive); in assay [4], 88% (inactive); in assay [5] it was 92.3% (inactive); in assay [6] (setting [9]) it was 108%; in assay [6] (setting [10]), 92.3%. Also, the Her2 level in assay [2] was 100% (inactive). In addition, in assay [6] (H69AR cells + 2 uM doxorubicin), the differential viability (reversal) is -15.2% (inactive). In addition, the values for the inhibition in assay [7] and in assay [8] were -2.5% (inactive) and 8.2% (inactive), respectively.
